Test results taken from ChEMBL document CHEMBL1764990, “Caffeic acid phenethyl ester inhibits PDGF-induced proliferation of vascular smooth muscle cells via activation of p38 MAPK, HIF-1α, and heme oxygenase-1” (J Nat Prod, 2011).
The source made the active and inactive calls.

Columns and labels:
[1] = system: VSMC; test: Decrease in basal ROS level in PDGF-stimulated rat VSMC at 5 uM pretreated with compound for 30 mins measured after upto 23 hrs of post stimulation using H2DCF by flow cytometric analysis; type: functional
Summary of the method: (§1)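 Quiescent rat aortic VSMCs pretreated 30 min with 5 μM compound or vehicle, then stimulated with PDGF (20 ng/mL). At set times up to 23 h, total intracellular ROS measured by flow cytometry of oxidized H2DCF (H2DCFDA probe). n = 3, ANOVA.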

[2] = system: VSMC; test: Inhibition of PDGF-induced DNA synthesis in rat VSMC assessed as [3H]thymidine incorporation into DNA at 5 uM treated for 30 mins before 24 hrs of PDGF challenge; type: functional
Summary of the method: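 Quiescent rat aortic VSMCs (starved 48 h) pretreated 30 min with 5 μM compound, then stimulated with PDGF-BB (20 ng/mL). Methyl-3H-thymidine (2 μCi/mL) pulse for the last 6 h of 24 h. TCA-insoluble radioactivity measured after NaOH solubilisation.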

[3] = species on record: Rattus norvegicus; test: Inhibition of NF-kappaB activation in rat VSMC at 5 uM
[4] = system: VSMC; test: Inhibition of PDGF-stimulated rat VSMC proliferation; type: functional
[5] = Cytotoxicity against rat VSMC assessed as detachment of the cells at >25 uM after 48 hrs by trypan blue exclusion assay; type: cell-based
Summary of the method: (§2)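 Cultured rat aortic VSMCs exposed to compound for 48 h. Viability by trypan blue exclusion, with cell morphology and detachment also noted.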

[6] = system: VSMC; test: Induction of HO-1 protein expression in Nrf2-deficient PDGF-stimulated rat VSMC; type: functional
[7] = Cell cycle arrest in PDGF-induced rat VSMC assessed as accumulation at G0/G1 phase at 5 uM treated for 30 mins followed by induced with PDGF for 28 hrs by propidium iodide staining by flow cytometry; type: functional, cell-based
Summary of the method: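 Quiescent rat aortic VSMCs pretreated 30 min with 5 μM compound, then stimulated with PDGF (20 ng/mL) for 28 h. Nuclei stained with propidium iodide; cell-cycle distribution by flow cytometry. n = 3.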

[8] = system: VSMC; test: Antiproliferative activity against PDGF-stimulated rat VSMC transfected with HO-1 siRNA assessed as growth arrest after 24 hrs by immunoblot analysis; type: functional; conditions: in the assay text read “by cell counting” for “by immunoblot analysis”
Summary of the method: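 Rat aortic VSMCs transfected with scrambled or HO-1-specific siRNA, then starved, treated with compound and stimulated with PDGF. Cells were counted after 24 h. HO-1 knockdown was checked by immunoblot. n = 3, Student's t-test.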

[9] = Cytotoxicity against rat VSMC assessed as morphological changes at >25 uM after 48 hrs by trypan blue exclusion assay; summary of the method: as §2
[10] = target: Signal transducer and activator of transcription 3 (Rattus norvegicus) (UniProt P52631); test: Inhibition of STAT3 phosphorylation in PDGF-stimulated rat VSMC at 5 uM treated for 30 mins before 10 mins of cell stimulation by Western blot analysis
Summary of the method: (§3)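 Quiescent rat aortic VSMCs (serum-free DMEM 24 h) pretreated 30 min with vehicle or 5 μM compound, then stimulated with PDGF (20 ng/mL) for 10 min. Total lysates analysed by Western blot for phospho-AKT, ERK, JNK, STAT3 and p38, with tubulin or actin.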

[11] = system: VSMC; test: Inhibition of PDGF-stimulated rat VSMC proliferation after 24 hrs; type: functional
Summary of the method: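 Quiescent rat aortic VSMCs treated with compound (1–10 μM) or vehicle, then stimulated with PDGF (20 ng/mL) for 24 h. Cells were counted; the increase in cell number in vehicle-treated cells was set to 100%.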

[12] = system: VSMC; test: Inhibition of rat VSMC proliferation at 5 uM; type: functional
[13] = system: VSMC; test: Induction of HO-1 protein expression in rat VSMC at 5 uM measured after 16 hrs in presence of 10 to 100 uM of HIF-1alpha inhibitor […] treated for 15 mins by immunoblot analysis; type: functional
Summary of the method: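 Rat aortic VSMCs pretreated 15 min with the HIF-1α inhibitor YC-1 at graded levels (up to 100 μM), then given 5 μM compound or vehicle for 16 h. HO-1 read by immunoblot.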

[14] = system: VSMC; test: Decrease in intracellular ROS level in PDGF-stimulated rat VSMC at 5 uM pretreated with compound for 30 mins measured after upto 23 hrs of post stimulation using H2DCF by flow cytometric analysis; type: functional, cell-based; summary of the method: as §1
[15] = system: VSMC; test: Antiproliferative activity against PDGF-stimulated rat VSMC assessed as inhibition of DNA synthesis at 5 uM after 24 hrs by [3H]-thymidine incorporation assay in presence of p38 kinase inhibitor SB203580; type: functional
Summary of the method: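 Rat aortic VSMCs starved 48 h. Treated with compound (5 μM), p38 inhibitor SB203580 (10 μM) and PDGF-BB (20 ng/mL) as indicated. Pulse-labelled with methyl-3H-thymidine (2 μCi/mL) for the final 6 h of 24 h. TCA-precipitated material was dissolved in 0.4 M NaOH and counted. n = 3, Student's t-test.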

[16] = species on record: Rattus norvegicus; test: Effect on p38 MAPK activation in PDGF-stimulated rat VSMC assessed as phosphorylation at 5 uM treated for 30 mins followed by stimulated with PDGF for 10 mins by immunoblot analysis
Summary of the method: (§4)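 Quiescent rat aortic VSMCs pretreated 30 min with vehicle or 5 μM compound, then stimulated with PDGF for 10 or 60 min. Total lysates immunoblotted for phospho-p38 and total p38. Three independent experiments.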

[17] = system: VSMC; test: Inhibition of AKT phosphorylation in PDGF-stimulated rat VSMC at 5 uM treated for 30 mins before 10 mins of cell stimulation by Western blot analysis; type: cell-based; summary of the method: as §3
[18] = system: VSMC; test: Inhibition of p38 phosphorylation in PDGF-stimulated rat VSMC at 5 uM treated for 30 mins before 10 mins of cell stimulation by Western blot analysis; type: cell-based; summary of the method: as §3
[19] = system: VSMC; test: Increase in HO-1 protein expression in rat VSMC at 5 uM after 16 hrs by immunoblot analysis; type: functional
Summary of the method: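 Rat aortic VSMCs treated 16 h with vehicle, compound (5 μM) or cobalt protoporphyrin (10 μM). Total lysates immunoblotted for HO-1 and actin. Three independent experiments.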

[20] = system: VSMC; test: Induction of cell cycle arrest in rat VSMC at G1 phase assessed as inhibition of retinoblastoma protein phosphorylation treated for 30 mins before 12 hrs of PDGF challenge by Western blot analysis; type: functional, cell-based
[21] = target: Mitogen-activated protein kinase 8 (Rattus norvegicus) (UniProt P49185); test: Inhibition of JNK1/2 phosphorylation in PDGF-stimulated rat VSMC at 5 uM treated for 30 mins before 10 mins of cell stimulation by Western blot analysis; type: cell-based; summary of the method: as §3
[22] = species on record: Rattus norvegicus; test: Effect on p38 MAPK activation in PDGF-stimulated rat VSMC assessed as phosphorylation at 5 uM treated for 30 mins followed by stimulated with PDGF for 60 mins by immunoblot analysis; summary of the method: as §4
[23] = species on record: Rattus norvegicus; test: Inhibition of TNFalpha-induced NF-kappaB binding activity in rat VSMC at 5 uM pretreated for 30 mins before 45 mins of TNFalpha stimulation by gel shift assay
Summary of the method: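 Rat aortic VSMCs in six-well plates preincubated 30 min with vehicle or compound, then treated with TNF-α (10 ng/mL). NF-κB DNA binding in nuclear extracts measured by electrophoretic mobility shift assay.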

[24] = target: Mitogen-activated protein kinase 1 and 3 (ERK2 and ERK1) (Rattus norvegicus) (UniProt P63086+P21708); test: Inhibition of ERK1/2 phosphorylation in PDGF-stimulated rat VSMC at 5 uM treated for 30 mins before 10 mins of cell stimulation by Western blot analysis; summary of the method: as §3
[25] = system: VSMC; test: Accumulation of HIF-1alpha in PDGF-stimulated rat VSMC at 5 uM after 4 hrs by immunoblot analysis; type: functional
Summary of the method: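 Primary aortic smooth muscle cells from male Sprague-Dawley rats, made quiescent in serum-free DMEM for 24 h. Pretreated with compound or vehicle, then stimulated with PDGF. After 4 h, total cell lysates were immunoblotted for HIF-1α, with actin as loading control.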

[26] = Cytotoxicity against rat VSMC assessed as cell viability at >25 uM after 48 hrs by trypan blue exclusion assay; type: cell-based; conditions: VSMC (vascular smooth muscle cells), read-out: Activity; summary of the method: as §2
[27] = system: VSMC; test: Inhibition of tubulin phosphorylation in PDGF-stimulated rat VSMC at 5 uM treated for 30 mins before 10 mins of cell stimulation by Western blot analysis; type: cell-based

Chain of Signal transducer and activator of transcription 3 (Rattus norvegicus) (P52631 whole entry): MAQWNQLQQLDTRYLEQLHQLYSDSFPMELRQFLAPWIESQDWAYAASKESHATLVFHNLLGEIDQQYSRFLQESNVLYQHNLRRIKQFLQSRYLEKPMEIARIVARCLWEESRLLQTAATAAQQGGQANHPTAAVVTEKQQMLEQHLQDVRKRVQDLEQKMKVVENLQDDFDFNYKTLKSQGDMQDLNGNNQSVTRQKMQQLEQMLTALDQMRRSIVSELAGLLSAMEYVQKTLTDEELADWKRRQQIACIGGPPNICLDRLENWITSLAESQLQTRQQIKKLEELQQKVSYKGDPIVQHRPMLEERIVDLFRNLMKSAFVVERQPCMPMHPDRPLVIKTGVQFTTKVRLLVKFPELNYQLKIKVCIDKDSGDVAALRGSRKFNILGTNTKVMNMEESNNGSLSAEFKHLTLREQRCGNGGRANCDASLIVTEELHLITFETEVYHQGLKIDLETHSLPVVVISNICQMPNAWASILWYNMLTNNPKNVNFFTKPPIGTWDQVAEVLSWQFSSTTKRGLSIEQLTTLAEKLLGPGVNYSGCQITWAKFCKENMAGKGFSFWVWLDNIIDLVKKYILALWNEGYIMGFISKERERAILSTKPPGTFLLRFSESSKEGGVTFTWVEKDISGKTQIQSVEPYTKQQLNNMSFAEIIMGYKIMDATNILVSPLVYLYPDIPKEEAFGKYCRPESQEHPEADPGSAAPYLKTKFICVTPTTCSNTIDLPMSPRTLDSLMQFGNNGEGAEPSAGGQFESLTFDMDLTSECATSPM
Chain of Mitogen-activated protein kinase 8 (Rattus norvegicus) (P49185 whole entry): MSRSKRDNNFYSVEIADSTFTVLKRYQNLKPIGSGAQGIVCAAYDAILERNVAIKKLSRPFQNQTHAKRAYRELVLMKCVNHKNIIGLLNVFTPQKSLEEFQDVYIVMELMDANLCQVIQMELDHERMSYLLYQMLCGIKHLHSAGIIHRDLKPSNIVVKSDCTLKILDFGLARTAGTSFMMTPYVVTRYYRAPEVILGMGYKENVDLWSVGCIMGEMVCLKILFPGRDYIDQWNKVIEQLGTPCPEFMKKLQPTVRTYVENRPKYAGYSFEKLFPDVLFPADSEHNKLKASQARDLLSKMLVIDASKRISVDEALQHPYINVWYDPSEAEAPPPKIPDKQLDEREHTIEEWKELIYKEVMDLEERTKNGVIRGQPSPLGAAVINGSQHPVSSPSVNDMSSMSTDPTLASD
Chain of Mitogen-activated protein kinase 1 and 3 (ERK2 and ERK1) (Rattus norvegicus) (P21708 whole entry, looked up): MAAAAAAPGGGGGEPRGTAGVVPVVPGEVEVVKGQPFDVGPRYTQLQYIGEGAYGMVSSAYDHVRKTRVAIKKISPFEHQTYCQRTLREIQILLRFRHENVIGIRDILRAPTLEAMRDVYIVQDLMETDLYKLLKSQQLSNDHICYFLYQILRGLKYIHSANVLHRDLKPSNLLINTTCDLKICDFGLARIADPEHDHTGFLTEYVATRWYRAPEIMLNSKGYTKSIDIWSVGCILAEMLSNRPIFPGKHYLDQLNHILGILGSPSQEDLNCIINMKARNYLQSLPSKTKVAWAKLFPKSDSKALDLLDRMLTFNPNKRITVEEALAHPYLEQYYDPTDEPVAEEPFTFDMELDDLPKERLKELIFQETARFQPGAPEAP
Chain of Mitogen-activated protein kinase 1 and 3 (ERK2 and ERK1) (Rattus norvegicus) (P63086 whole entry, looked up): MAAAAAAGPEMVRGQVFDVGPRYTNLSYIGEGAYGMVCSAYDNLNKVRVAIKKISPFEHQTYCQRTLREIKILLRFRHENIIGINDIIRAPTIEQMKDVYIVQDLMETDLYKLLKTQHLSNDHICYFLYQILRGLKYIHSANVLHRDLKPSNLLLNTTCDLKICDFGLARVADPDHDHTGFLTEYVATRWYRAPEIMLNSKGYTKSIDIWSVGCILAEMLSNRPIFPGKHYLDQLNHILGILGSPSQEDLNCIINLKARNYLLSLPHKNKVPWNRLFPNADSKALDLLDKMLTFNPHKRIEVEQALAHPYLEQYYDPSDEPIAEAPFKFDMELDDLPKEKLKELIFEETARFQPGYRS

O=C(/C=C/c1ccc(O)c(O)c1)OCCc1ccccc1 [CAFFEIC ACID PHENETHYL ESTER]
inactive: Activity [3] | growth inhibition (GI) [8] | Activity [10] | Activity [13] | inhibition [15] | Activity [17] | Activity [18] | Activity [21] | Activity [23] | Activity [24] | Activity [27]
active: Activity [1] | Activity [2] | inhibition [4] Dose-dependent effect | Activity [6] | Activity [7] | inhibition [11] Dose-dependent effect | Activity [12] | Activity [14] | Activity [16] | Activity [19] | inhibition [20] | Activity [22] | Activity [25]
65%: viability at 48 h [26]
Toxic: Activity [5] | Activity [9]
